Results: ChEMBL document CHEMBL4038343, “Dual MET and SMO Negative Modulators Overcome Resistance to EGFR Inhibitors in Human Nonsmall Cell Lung Cancer” (J Med Chem, 2017)
pIC50, pKi: −log10 of the molar value. Activity calls are given as the source filed them. The rule behind the calls is not given here.

Assays:
[1] = tested on: Protein smoothened (Homo sapiens), Q99835 [V404M]; assay: Inhibition of SMO V404M mutant in gefitinib resistant human HCC827 cells assessed as decrease in GLI1 activity at 2 to 60 uM in presence of SMO agonist SAG by GLI1 luciferase reporter assay
How it was run: (§1)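 HCC827-GR cells seeded serum-free, cotransfected at 50% confluence with GLI1-firefly luciferase reporter plus pRL-TK Renilla (Lipofectamine 2000, triplicate); after 8 h medium switched to compound, with or without 100 nM SAG; about 48 h post-transfection dual-luciferase read; firefly normalized to Renilla as fold over control; three independent experiments.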

Protein smoothened [2] = molecular target: Protein smoothened (Homo sapiens, UniProt Q99835, V404M); assay: Displacement of [3H]-cyclopamine from SMO V404M mutant in gefitinib resistant human HCC827 cells by scintillation counting
Protein smoothened [3] = molecular target: Protein smoothened (Homo sapiens, UniProt Q99835); assay: Displacement of [3H]-cyclopamine from human wild-type SMO receptor expressed in HEK293T cell membranes by liquid scintillation spectrometry; design: species or system HEK-293T
HCC827 [4] = assay: Antitumor activity against gefitinib resistant human HCC827 cells xenografted in balb/c athymic nu/nu mouse assessed as decrease in tumor size at 20 mg/kg/day, po in presence of gefitinib; assay type: functional, organism-based
How it was run: (§2)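 HCC827 s.c. xenografts (10^7 cells in Matrigel) in female balb/c nu/nu mice made gefitinib-resistant by 3-weekly escalating oral gefitinib (18.7–150 mg/kg/day); gefitinib then continued at its last maximal dose with oral compound at fixed daily dose; tumor volume by calipers (π/6 × larger × smaller²) and body weight on alternate days.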

[5] = tested on: Protein smoothened (Homo sapiens), Q99835 [V404M]; assay: Inhibition of SMO V404M mutant in gefitinib resistant human HCC827 cells assessed as decrease in GLI1 activity at 60 uM by GLI1 luciferase reporter assay relative to control; how it was run: as §1
HCC827 [6] = assay: Antitumor activity against gefitinib resistant human HCC827 cells xenografted in balb/c athymic nu/nu mouse assessed as decrease in tumor size at 20 mg/kg/day, po; assay type: functional, organism-based
How it was run: (§3)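 Female balb/c nu/nu mice, 4–6 weeks old, given 10^7 HCC827 cells s.c. in 1:1 Matrigel/medium; at 150 mm3 tumors, 3-weekly escalating oral gefitinib (18.7 to 150 mg/kg/day) over 4 months until resistance (>25% regrowth from maximal reduction); then randomized to oral test agent at fixed daily dose; tumor volume (π/6 × larger × smaller²) every other day.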

HCC827 [7] = assay: Effect on total AKT levels in gefitinib resistant human HCC827 cells at 0.1 to 0.5 uM after 72 hrs by Western blotting method; assay type: ADME, cell-based; settings: hcc827, 72 h
How it was run: (§4)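 HCC827-GR cells treated 72 h; lysates in RIPA or Tween-20 buffer, protein equalized by Bradford, Western blotting with antibodies to p-MAPK44/42 (Thr202/Tyr204), MAPK, p-AKT (Ser473), AKT, p-MET (Tyr1234/1235), MET, SMO, GLI1, α-tubulin; ECL detection; triplicate.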

HCC827 [8] = assay: Effect on total MAPK levels in gefitinib resistant human HCC827 cells at 0.1 to 0.5 uM after 72 hrs by Western blotting method; assay type: ADME, cell-based; settings: hcc827, 72 h; how it was run: as §4
HCC827 [9] = assay: Antiproliferative activity against gefitinib resistant EGFR-mutated human HCC827 cells after 72 hrs by MTT assay; assay type: functional, cell-based; settings: for pIC50: HCC827, 72 h
HCC827 [10] = assay: Downregulation of SMO expression in gefitinib resistant human HCC827 cells at 0.1 to 0.5 uM after 72 hrs by Western blotting method; assay type: functional, cell-based; how it was run: as §4
HCC827 [11] = assay: Induction of apoptosis in gefitinib resistant human HCC827 cells at 0.01 to 1 uM after 72 hrs by annexin V-FITC-propidium iodide staining-based flow cytometry method relative to control; assay type: functional, cell-based
How it was run: (§5)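 HCC827-GR cells treated 72 h, trypsinized, resuspended at 1 × 10^6/mL in binding buffer, stained 30 min at RT in dark with annexin V-FITC and propidium iodide; FACSCalibur flow cytometry (488 nm excitation; 530 nm FITC, 670 nm PI); mean of three wells from a representative experiment.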

[12] = tested on: Protein smoothened (Homo sapiens), Q99835 [V404M]; assay: Inhibition of SMO V404M mutant in gefitinib resistant human HCC827 cells assessed as decrease in GLI1 activity at 2 uM by GLI1 luciferase reporter assay relative to control; how it was run: as §1
[13] = tested on: Protein smoothened (Homo sapiens), Q99835 [V404M]; assay: Inhibition of SMO V404M mutant in gefitinib resistant human HCC827 cells assessed as decrease in GLI1 activity by GLI1 luciferase reporter assay; how it was run: as §1
HCC827 [14] = assay: Antitumor activity against gefitinib resistant human HCC827 cells xenografted in balb/c athymic nu/nu mouse assessed as decrease in tumor size at 20 mg/kg/day, po in presence of gefitinib
[15] = tested on: Protein smoothened (Homo sapiens), Q99835 [V404M]; assay: Displacement of [3H]-cyclopamine from SMO V404M mutant in gefitinib resistant human HCC827 cells at 10 uM by scintillation counting
HCC827 [16] = assay: Antitumor activity against gefitinib resistant human HCC827 cells xenografted in balb/c athymic nu/nu mouse assessed as decrease in tumor size at 15 mg/kg/day, po in presence of gefitinib; assay type: functional, organism-based; how it was run: as §2
[17] = Plasma concentration in balb/c athymic nu/nu mouse at 20 mg/kg, po measured after 5 hrs; assay type: ADME, organism-based
HCC827 [18] = assay: Effect on total AKT levels in gefitinib resistant human HCC827 cells at 0.05 to 0.1 uM after 72 hrs by Western blotting method; assay type: ADME, cell-based; settings: hcc827, 72 h; how it was run: as §4
HCC827 [19] = assay: Antitumor activity against gefitinib resistant human HCC827 cells xenografted in balb/c athymic nu/nu mouse assessed as decrease in tumor size at 15 mg/kg/day, po in presence of gefitinib
[20] = molecular target: Hepatocyte growth factor receptor (Homo sapiens) (UniProt P08581); assay: Inhibition of MET in gefitinib resistant human HCC827 cells assessed as decrease in MAPK44/42 phosphorylation at Thr202/Tyr204 at 0.05 to 0.1 uM after 72 hrs by Western blotting method; how it was run: as §4
HCC827 [21] = assay: Downregulation of SMO expression in gefitinib resistant human HCC827 cells at 0.05 to 0.1 uM after 72 hrs by Western blotting method; assay type: functional, cell-based; how it was run: as §4
[22] = molecular target: Hepatocyte growth factor receptor (Homo sapiens) (UniProt P08581); assay: Inhibition of MET phosphorylation at Tyr1234/1235 in gefitinib resistant human HCC827 cells at 0.05 to 0.1 uM after 72 hrs by Western blotting method; how it was run: as §4
HCC827 [23] = assay: Antitumor activity against gefitinib resistant human HCC827 cells xenografted in balb/c athymic nu/nu mouse assessed as decrease in tumor size at 15 mg/kg/day, po; assay type: functional, organism-based; how it was run: as §3
[24] = molecular target: Hepatocyte growth factor receptor (Homo sapiens) (UniProt P08581); assay: Inhibition of MET in gefitinib resistant human HCC827 cells assessed as decrease in AKT phosphorylation at Ser473 at 0.05 to 0.1 uM after 72 hrs by Western blotting method; how it was run: as §4
HCC827 [25] = assay: Induction of apoptosis in gefitinib resistant human HCC827 cells at 0.1 uM after 72 hrs by annexin V-FITC-propidium iodide staining-based flow cytometry method relative to control; assay type: functional; how it was run: as §5
HCC827 [26] = assay: Effect on total MAPK levels in gefitinib resistant human HCC827 cells at 0.05 to 0.1 uM after 72 hrs by Western blotting method; assay type: ADME, cell-based; settings: hcc827, 72 h; how it was run: as §4
Homo sapiens = species: Homo sapiens; assay: Inhibition of MET/SMO V404M mutant in gefitinib resistant human HCC827 cells assessed as decrease in vimentin expression at 0.05 to 0.1 uM after 72 hrs by Western blotting method
HCC827 [27] = assay: Induction of apoptosis in gefitinib resistant human HCC827 cells at 0.5 uM after 72 hrs by annexin V-FITC-propidium iodide staining-based flow cytometry method relative to control; assay type: functional; how it was run: as §5

Sequence of Hepatocyte growth factor receptor (Homo sapiens) (P08581 whole entry): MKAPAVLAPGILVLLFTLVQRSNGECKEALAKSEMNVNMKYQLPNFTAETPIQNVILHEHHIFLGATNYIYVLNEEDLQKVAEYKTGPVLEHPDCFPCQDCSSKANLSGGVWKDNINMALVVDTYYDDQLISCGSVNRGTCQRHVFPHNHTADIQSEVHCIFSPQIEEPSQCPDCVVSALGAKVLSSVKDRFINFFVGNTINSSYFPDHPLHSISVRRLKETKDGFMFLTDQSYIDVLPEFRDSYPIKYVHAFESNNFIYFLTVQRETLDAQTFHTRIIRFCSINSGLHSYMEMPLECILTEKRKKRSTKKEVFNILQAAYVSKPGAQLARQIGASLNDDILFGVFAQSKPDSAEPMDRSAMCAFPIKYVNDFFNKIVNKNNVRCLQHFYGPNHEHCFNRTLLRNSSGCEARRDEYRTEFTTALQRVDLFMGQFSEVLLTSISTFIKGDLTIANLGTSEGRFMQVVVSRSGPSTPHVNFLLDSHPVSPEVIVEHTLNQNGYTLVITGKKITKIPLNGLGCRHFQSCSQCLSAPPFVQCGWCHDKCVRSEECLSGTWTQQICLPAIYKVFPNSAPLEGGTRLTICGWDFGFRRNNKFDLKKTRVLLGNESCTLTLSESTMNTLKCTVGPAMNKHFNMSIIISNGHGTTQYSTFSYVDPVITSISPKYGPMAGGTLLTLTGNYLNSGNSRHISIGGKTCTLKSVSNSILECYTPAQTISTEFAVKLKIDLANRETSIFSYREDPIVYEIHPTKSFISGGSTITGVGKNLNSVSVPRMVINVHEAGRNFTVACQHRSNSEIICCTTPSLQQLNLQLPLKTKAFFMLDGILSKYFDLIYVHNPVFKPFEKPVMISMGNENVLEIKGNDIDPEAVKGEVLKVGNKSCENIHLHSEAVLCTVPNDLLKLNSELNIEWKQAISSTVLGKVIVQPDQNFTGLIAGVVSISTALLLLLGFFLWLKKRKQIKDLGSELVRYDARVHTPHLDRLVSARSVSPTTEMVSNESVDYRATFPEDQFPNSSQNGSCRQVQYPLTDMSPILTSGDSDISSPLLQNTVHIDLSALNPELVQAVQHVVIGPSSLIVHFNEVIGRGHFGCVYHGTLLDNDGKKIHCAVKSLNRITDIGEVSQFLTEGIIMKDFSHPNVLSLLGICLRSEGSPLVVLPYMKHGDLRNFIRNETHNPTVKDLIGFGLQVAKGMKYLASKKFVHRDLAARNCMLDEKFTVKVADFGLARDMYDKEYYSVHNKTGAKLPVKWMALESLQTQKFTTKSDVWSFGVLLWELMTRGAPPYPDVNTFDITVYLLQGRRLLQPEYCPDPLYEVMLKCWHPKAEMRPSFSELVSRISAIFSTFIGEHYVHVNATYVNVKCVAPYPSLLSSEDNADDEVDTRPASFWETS
Sequence of Protein smoothened (Homo sapiens), Q99835 [V404M] (Q99835 whole entry V404M): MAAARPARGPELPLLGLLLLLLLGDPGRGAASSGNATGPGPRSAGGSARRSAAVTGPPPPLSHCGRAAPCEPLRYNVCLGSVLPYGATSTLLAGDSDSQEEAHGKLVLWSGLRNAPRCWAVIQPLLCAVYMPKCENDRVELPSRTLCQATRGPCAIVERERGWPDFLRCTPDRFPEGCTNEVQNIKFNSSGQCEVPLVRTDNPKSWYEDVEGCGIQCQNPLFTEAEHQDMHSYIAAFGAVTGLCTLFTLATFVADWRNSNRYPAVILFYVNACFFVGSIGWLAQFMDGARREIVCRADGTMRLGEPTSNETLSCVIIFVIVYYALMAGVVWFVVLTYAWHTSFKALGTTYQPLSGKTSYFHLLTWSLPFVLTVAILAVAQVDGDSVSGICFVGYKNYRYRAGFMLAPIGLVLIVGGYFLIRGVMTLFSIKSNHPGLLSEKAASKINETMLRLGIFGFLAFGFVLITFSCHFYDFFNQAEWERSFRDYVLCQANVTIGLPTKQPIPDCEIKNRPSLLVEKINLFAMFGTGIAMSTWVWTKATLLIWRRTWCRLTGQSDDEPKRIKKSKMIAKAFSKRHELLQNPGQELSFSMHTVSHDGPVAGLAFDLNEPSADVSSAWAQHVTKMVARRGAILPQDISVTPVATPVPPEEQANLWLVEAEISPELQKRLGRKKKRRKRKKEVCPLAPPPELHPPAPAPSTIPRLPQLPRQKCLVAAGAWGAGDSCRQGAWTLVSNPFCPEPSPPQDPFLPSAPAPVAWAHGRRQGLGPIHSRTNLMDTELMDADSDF
Sequence of Protein smoothened (Homo sapiens, UniProt Q99835, V404M) (Q99835 28-787 V404M limits assumed): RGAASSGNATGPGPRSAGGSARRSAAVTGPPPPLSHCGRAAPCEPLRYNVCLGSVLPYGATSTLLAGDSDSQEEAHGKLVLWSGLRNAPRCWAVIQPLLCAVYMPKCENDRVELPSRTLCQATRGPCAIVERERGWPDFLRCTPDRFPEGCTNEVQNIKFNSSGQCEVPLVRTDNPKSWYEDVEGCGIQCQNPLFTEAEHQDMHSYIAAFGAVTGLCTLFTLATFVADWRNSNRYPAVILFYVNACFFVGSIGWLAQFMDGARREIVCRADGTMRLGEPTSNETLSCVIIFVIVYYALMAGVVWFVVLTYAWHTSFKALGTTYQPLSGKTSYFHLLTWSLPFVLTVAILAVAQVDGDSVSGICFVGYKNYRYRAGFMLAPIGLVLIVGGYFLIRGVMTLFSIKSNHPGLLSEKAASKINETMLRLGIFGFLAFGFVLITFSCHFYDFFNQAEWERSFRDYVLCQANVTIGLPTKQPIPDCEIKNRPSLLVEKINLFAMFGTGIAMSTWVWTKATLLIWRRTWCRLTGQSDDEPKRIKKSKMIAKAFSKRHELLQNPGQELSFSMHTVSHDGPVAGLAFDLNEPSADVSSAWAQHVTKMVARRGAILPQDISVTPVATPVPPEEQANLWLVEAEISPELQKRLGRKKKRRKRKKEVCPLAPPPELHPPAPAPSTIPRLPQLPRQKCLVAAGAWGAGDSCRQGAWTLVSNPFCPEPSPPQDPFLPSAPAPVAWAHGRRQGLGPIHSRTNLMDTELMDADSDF
Sequence of Protein smoothened (Homo sapiens, UniProt Q99835) (Q99835 whole entry): as the sequence (Q99835 whole entry V404M) above, with M404V counted along it

SMILES | inhibition [1] | pKi (Protein smoothened [2]) | inhibition [5] | inhibition [12] | inhibition [13] | inhibition [15] | also measured
COc1cc2c(Oc3ccc(NC(=O)C4(C(=O)Nc5ccc(F)cc5)CC4)cc3F)ccnc2cc1OCCCN1CCOCC1 [FORETINIB] | inactive | 7.18 | 10 to 100% | 25 to 50% | Dose-dependent effect | – | pKi (Protein smoothened [3]): 7.22; Activity (HCC827 [4]): Active; Activity (HCC827 [6]): Active; Activity (HCC827 [7]): Non-Toxic; Activity (HCC827 [8]): Non-Toxic; Activity (HCC827 [9]): Dose-dependent effect; pIC50 (HCC827 [9]): 6.30; Activity (HCC827 [10]): Active; Activity (HCC827 [11]): Active; Activity (HCC827 [14]): Active
Cc1ccc(NC(=O)CN2C(=O)/C(=N/NC(=O)c3cc(Br)ccc3O)c3ccccc32)cc1 | inactive | 7.30 | 10 to 100% | 25 to 50% | Dose-dependent effect | – | –
CSc1cccc(Nc2ncc3cc(-c4c(Cl)cccc4Cl)c(=O)n(C)c3n2)c1 | inactive | 7.34 | 10 to 100% | 25 to 50% | Dose-dependent effect | – | –
O=C(NNC(=O)c1ccc([N+](=O)[O-])cc1)C(=O)c1c[nH]c2ccccc12 | inactive | 6.77 | 10 to 100% | 25 to 50% | Dose-dependent effect | – | –
Cc1ccc(F)c(NC(=O)Nc2ccc(-c3cccc4[nH]nc(N)c34)cc2)c1 [LINIFANIB] | inactive | 7.06 | 10 to 100% | 25 to 50% | Dose-dependent effect | – | –
Cc1cccc(C(=O)Nc2ccc(C(=O)NNC3C(=O)Nc4ccccc43)cc2)c1 (stereo not given) | – | – | – | – | – | inactive | –
O=C(CCCCCC(=O)N/N=C/c1cc2c(cc1[N+](=O)[O-])OCO2)N/N=C/c1cc2c(cc1[N+](=O)[O-])OCO2 | – | – | – | – | – | inactive | –
COc1cc2ncnc(Oc3cccc(NC(=O)Nc4cc(C(C)(C)C(F)(F)F)on4)c3)c2cc1OC [CEP-32496] | inactive | 6.73 | 10 to 100% | 25 to 50% | Dose-dependent effect | – | –
Cn1cnc(-c2cc3nccc(Oc4ccc(NC(=S)NC(=O)Cc5ccccc5)cc4F)c3s2)c1 | inactive | 7.27 | 10 to 100% | 25 to 50% | Dose-dependent effect | – | pKi (Protein smoothened [3]): 7.38; Activity (HCC827 [16]): Active; concentration at 5 h [17]: 800 nM; Activity (HCC827 [18]): Non-Toxic; Activity (HCC827 [19]): Active; inhibition [20]: Active; Activity (HCC827 [9]): Dose-dependent effect; pIC50 (HCC827 [9]): 7.10; Activity (HCC827 [21]): Active; inhibition [22]: Active; Activity (HCC827 [23]): Active; inhibition [24]: Active; Activity (HCC827 [25]): 62%; Activity (HCC827 [26]): Non-Toxic; inhibition (Homo sapiens): Active; Activity (HCC827 [27]): 84%
CCOc1ccn(-c2ccc(F)cc2)c(=O)c1C(=O)Nc1ccc(Oc2ccnc(N)c2Cl)c(F)c1 | – | – | – | – | – | inactive | –
CC(C)(O)CC(=O)NCCn1ccc2ncnc(Nc3ccc(Oc4cccc(C(F)(F)F)c4)c(Cl)c3)c21 | – | – | – | – | – | inactive | –
CCN1CCN(c2ccc(Nc3cc(N(C)C(=O)Nc4c(Cl)c(OC)cc(OC)c4Cl)ncn3)cc2)CC1 [INFIGRATINIB] | inactive | 7.33 | 10 to 100% | 25 to 50% | Dose-dependent effect | – | –
